Legend:
Progesterone receptor [1] = biological target: T1, Progesterone receptor (Homo sapiens, UniProt P06401); assay: Antagonist activity at PR in human T47D cells assessed as inhibition of progesterone-induced alkaline phosphatase expression after 24 hrs by alkaline phopshatase assay; format: cell-based
T1 sequence (P06401 whole entry): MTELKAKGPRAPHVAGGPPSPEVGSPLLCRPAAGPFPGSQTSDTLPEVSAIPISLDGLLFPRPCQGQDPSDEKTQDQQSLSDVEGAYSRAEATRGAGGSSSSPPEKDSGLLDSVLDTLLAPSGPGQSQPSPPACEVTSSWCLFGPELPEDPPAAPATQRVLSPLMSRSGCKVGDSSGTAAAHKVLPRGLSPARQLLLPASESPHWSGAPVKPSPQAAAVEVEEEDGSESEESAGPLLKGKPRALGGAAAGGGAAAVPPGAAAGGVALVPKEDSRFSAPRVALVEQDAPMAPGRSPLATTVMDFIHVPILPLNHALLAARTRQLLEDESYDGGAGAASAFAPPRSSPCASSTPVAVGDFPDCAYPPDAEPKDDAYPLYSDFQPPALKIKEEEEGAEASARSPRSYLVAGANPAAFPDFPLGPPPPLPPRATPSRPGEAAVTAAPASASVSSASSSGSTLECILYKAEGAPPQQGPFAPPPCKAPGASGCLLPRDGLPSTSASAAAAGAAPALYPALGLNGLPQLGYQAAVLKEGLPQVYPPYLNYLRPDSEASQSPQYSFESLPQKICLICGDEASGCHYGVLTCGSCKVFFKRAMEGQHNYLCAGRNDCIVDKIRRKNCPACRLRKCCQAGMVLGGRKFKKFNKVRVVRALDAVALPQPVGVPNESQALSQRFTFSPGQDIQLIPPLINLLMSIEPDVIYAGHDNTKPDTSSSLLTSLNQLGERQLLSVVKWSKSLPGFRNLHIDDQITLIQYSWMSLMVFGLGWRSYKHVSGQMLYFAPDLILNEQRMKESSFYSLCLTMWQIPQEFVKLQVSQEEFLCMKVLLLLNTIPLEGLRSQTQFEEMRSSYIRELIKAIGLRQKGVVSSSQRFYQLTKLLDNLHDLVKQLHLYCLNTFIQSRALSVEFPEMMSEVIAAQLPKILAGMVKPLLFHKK
How it was run: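 T-47D cells seeded at 10^4 cells/well and incubated overnight at 37°C, 5% CO₂. Fresh medium with compound added for 24 h. Cells fixed in 1.8% formalin in PBS and washed. Substrate was 1 mg/mL p-nitrophenyl phosphate in diethanolamine buffer, pH 9.0, 2 mM MgCl₂, for 2 h at room temperature in the dark. Stopped with 1 M NaOH; absorbance read at 405 nm.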

Progesterone receptor [2] = biological target: T1, Progesterone receptor; assay: Displacement of [1,2,6,7-3H]progesterone from recombinant human GST-tagged PR-LBD (675 to 933 residues) expressed in baculovirus-infected insect cells measured after 24 hrs by liquid scintillation counting method
How it was run: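 Incubated with 4 nM [³H]progesterone and compound (final DMSO 3%) for 24 h at 4°C in the dark. Nonspecific binding set with 200-fold excess unlabeled progesterone. Free ligand removed with dextran/γ-globulin-coated charcoal, 5 min at 4°C, then centrifuged; supernatant counted by liquid scintillation. Duplicates.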

Androgen receptor [3] = biological target: T2, Androgen receptor (Mus musculus, UniProt P19091); assay: Antagonist activity at AR in mouse SC3 cells assessed as inhibition of dihydrotestosterone-induced cell growth at 10^-5 M measured after 3 days by CCK8 assay; format: cell-based; settings: sc-3, 72 h, 10 µM
T2 sequence (P19091 whole entry): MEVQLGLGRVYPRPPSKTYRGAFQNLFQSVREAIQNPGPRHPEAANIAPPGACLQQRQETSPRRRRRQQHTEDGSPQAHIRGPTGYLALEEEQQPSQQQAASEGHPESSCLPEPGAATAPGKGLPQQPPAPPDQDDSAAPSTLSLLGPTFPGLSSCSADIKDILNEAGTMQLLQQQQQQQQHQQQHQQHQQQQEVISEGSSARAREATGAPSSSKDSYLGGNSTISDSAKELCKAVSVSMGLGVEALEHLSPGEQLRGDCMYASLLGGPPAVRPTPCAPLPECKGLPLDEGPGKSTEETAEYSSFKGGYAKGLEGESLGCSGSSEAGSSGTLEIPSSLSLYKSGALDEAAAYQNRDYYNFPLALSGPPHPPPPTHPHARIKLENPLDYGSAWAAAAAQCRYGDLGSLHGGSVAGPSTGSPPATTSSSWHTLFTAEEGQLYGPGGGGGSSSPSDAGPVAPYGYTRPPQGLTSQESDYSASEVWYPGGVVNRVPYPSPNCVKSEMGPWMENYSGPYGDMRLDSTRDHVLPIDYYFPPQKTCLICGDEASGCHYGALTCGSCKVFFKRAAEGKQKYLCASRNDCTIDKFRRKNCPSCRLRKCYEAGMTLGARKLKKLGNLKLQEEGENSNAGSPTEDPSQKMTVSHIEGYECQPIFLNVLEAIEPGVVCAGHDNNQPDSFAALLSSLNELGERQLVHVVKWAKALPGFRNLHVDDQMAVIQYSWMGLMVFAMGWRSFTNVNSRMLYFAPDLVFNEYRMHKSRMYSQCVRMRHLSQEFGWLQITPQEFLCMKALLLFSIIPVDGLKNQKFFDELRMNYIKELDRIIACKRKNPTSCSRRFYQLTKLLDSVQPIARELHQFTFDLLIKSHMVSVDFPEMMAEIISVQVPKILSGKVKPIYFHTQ
How it was run: (§1)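 SC-3 cells kept in MEMα with 2% FBS and 1 nM DHT at 37°C, 5% CO₂. Trypsinized, diluted to 20,000 cells/mL in MEMα with 2% charcoal-stripped FBS, seeded and held 24 h. Serial dilutions of compound or DMSO control added with 1 nM DHT. Incubated 3 days at 37°C. Cell number read by WST-8 (CCK-8), 2 h, absorbance at 450 nm. Triplicate or more.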

Glucocorticoid receptor = biological target: T3, Glucocorticoid receptor (Homo sapiens, UniProt P04150); assay: Displacement of [3H]dexamethasone from human GR measured after 18 hrs by scintillation counting method
T3 sequence (P04150 whole entry): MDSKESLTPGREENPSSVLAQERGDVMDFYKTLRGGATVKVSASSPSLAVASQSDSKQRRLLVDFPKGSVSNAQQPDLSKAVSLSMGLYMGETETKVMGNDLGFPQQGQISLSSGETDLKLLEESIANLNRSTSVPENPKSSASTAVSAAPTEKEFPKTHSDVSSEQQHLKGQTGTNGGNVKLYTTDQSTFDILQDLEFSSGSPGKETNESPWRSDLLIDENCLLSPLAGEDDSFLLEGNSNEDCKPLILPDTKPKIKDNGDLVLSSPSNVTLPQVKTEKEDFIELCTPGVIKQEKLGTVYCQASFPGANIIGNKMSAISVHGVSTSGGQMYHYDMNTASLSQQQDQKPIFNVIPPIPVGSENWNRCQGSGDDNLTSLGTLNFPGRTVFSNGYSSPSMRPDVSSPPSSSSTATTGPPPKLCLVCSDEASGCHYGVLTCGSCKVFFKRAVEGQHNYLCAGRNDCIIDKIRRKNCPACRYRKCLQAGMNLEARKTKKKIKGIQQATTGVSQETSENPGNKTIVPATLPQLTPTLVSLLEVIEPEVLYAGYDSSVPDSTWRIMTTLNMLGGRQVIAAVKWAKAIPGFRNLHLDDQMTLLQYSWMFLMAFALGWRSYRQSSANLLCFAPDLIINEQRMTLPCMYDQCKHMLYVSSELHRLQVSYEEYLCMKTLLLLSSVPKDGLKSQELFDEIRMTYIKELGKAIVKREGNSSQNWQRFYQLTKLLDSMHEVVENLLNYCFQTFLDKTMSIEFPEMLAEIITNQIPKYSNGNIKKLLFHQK
How it was run: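 hGR at 1.25 nM final in 50 mM KH₂PO₄ pH 7.4 with 10 mM sodium molybdate and 1 mM DTT. Incubated with 10^-9 M [³H]dexamethasone and compounds at 10^-7 to 10^-5 M, 0.4% DMSO, for 18 h. Nonspecific binding set with 10^-5 M triamcinolone acetonide. Bound ligand collected by vacuum filtration on glass-fiber filters and counted. Duplicates.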

Mus musculus = organism: Mus musculus; assay: Cytotoxicity against mouse SC3 cells assessed as effect on cell growth at 10^-5 to 10^-7 M after 3 days by CCK8 assay; format: toxicity; settings: sc-3, 72 h; how it was run: as §1
Androgen receptor [4] = biological target: T2, Androgen receptor; assay: Antagonist activity at AR in mouse SC3 cells assessed as inhibition of dihydrotestosterone-induced cell growth 10^-5 to 10^-7 M measured after 3 days by CCK8 assay; format: cell-based; settings: sc-3, 72 h
How it was run: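 SC-3 cells maintained in MEMα with 2% FBS and 1 nM DHT, 37°C, 5% CO2. Seeded at 20,000 cells/mL in MEMα with 2% charcoal-stripped FBS and held 24 h. Serial dilutions of compound (DMSO control) added with 1 nM DHT, then 3 days at 37°C. WST-8 (CCK-8) added for 2 h, absorbance read at 450 nm. Triplicate or more.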

| SMILES | IC50 (Progesterone receptor [1]) | further results |
| --- | --- | --- |
| N#Cc1ccc(-c2ccc3oc(=O)ccc3c2)[nH]1 | 140 nM | – |
| N#Cc1ccc(-c2ccc3oc(=O)ccc3c2)n1Cc1ccc2ccccc2c1 | 290 nM | – |
| CCN(CC)c1cc2oc(=O)ccc2cc1-c1ccc(C#N)n1CC#N | 850 nM | – |
| CCN(CC)c1cc2oc(=O)ccc2cc1-c1ccc(C#N)[nH]1 | 120 nM | – |
| COc1cc2oc(=O)cc(C)c2cc1-c1ccc(C#N)n1CC1CCCCC1 | 550 nM | – |
| COc1cc2oc(=O)cc(C)c2cc1-c1ccc(C#N)n1Cc1ccc(C#N)cc1 | 480 nM | – |
| CCN(CC)c1cc2oc(=O)ccc2cc1-c1ccc(C#N)n1CC | 250 nM | – |
| CCCCCCn1c(C#N)ccc1-c1ccc2oc(=O)ccc2c1 | 34 nM | IC50 (Progesterone receptor [2]): 160 nM |
| CCn1c(C#N)ccc1-c1cc2c(C)cc(=O)oc2cc1OC | 38 nM | – |
| O=c1ccc2cc(-c3sccc3Cl)ccc2o1 | 230 nM | – |
| N#CCn1c(C#N)ccc1-c1ccc2oc(=O)ccc2c1 | 15800 nM | – |
| COc1cc2oc(=O)cc(C)c2cc1-c1ccc(C#N)[nH]1 | 260 nM | – |
| COc1cc2oc(=O)cc(C)c2cc1-c1ccc(C#N)n1Cc1ccc(F)cc1 | 570 nM | – |
| N#Cc1ccc(Cn2c(C#N)ccc2-c2ccc3oc(=O)ccc3c2)cc1 | 290 nM | – |
| CC(=O)c1ccc(-c2ccc3oc(=O)ccc3c2)s1 | 240 nM | – |
| COc1cc2oc(=O)cc(C)c2cc1-c1ccc(C#N)n1Cc1ccccc1 | 230 nM | – |

| SMILES | IC50 (Progesterone receptor [1]) | further results |
| --- | --- | --- |
| N#Cc1ccc(-c2ccc3oc(=O)ccc3c2)n1Cc1ccc(F)cc1 | 210 nM | – |
| CCN(CC)c1cc2oc(=O)ccc2cc1-c1ccc(C#N)n1C | 240 nM | inhibition (INH) (Androgen receptor [3]): Active; IC50 (Glucocorticoid receptor): 10000 nM; IC50 (Progesterone receptor [2]): 1360 nM; Activity (Mus musculus): Non-Toxic |
| N#Cc1ccc(-c2ccc3oc(=O)ccc3c2)n1CC1CCCCC1 | 31 nM | – |
| CCCCCCn1c(C#N)ccc1-c1cc2c(C)cc(=O)oc2cc1OC | 180 nM | – |
| CCn1c(C#N)ccc1-c1ccc2oc(=O)ccc2c1 | 220 nM | – |
| COc1cc2oc(=O)cc(C)c2cc1-c1ccc(C#N)n1C | 24 nM | inhibition (INH) (Androgen receptor [4]): Active; IC50 (Progesterone receptor [2]): 990 nM; Activity (Mus musculus): Non-Toxic |
| N#Cc1ccc(-c2ccc3oc(=O)ccc3c2)s1 | 140 nM | – |
| N#Cc1ccc(-c2ccc3oc(=O)ccc3c2)n1Cc1c(F)c(F)c(F)c(F)c1F | 190 nM | – |
| Cc1ccsc1-c1ccc2oc(=O)ccc2c1 | 150 nM | – |
| N#Cc1ccc(-c2ccc3oc(=O)ccc3c2)n1Cc1ccccc1 | 56 nM | IC50 (Progesterone receptor [2]): 790 nM |
| CCN(CC)c1cc2oc(=O)ccc2cc1-c1ccc(C#N)n1Cc1ccccc1 | 580 nM | – |
| Cc1ccc(-c2ccc3oc(=O)ccc3c2)s1 | 440 nM | – |
| N#Cc1ccc(-c2ccc3oc(=O)ccc3c2)n1Cc1ccc([N+](=O)[O-])cc1 | 450 nM | – |
| Cc1cc(=O)oc2cc(O)c(-c3ccc(C#N)n3C)cc12 | 300 nM | IC50 (Progesterone receptor [2]): 15700 nM |
| N#Cc1ccc(-c2ccc3oc(=O)ccc3c2)n1Cc1cc(F)cc(F)c1 | 160 nM | – |
| CC(C)(O)C(=O)Nc1ccc([N+](=O)[O-])c(C(F)(F)F)c1 [HYDROXYFLUTAMIDE] | – | inhibition (INH) (Androgen receptor [4]): Active |

Source: ChEMBL document CHEMBL3861998, “Development of 6-arylcoumarins as nonsteroidal progesterone antagonists. Structure-activity relationships and fluorescence properties” (Bioorg Med Chem, 2016)
